# Assay results from different studies.
# Protocols differ between the studies behind these lines.
# SLC22A2: Solute carrier family 22 member 2 (SLC22A2, Homo sapiens, UniProt O15244)
SMILES,target or system,assay,system,setting,quantity,result
CON=C(N)c1ccc(-c2ccc(-c3ccc(C(N)=NOC)cc3)o2)cc1,"Cytochrome P450 1B1 (CYP1B1, Homo sapiens, UniProt Q16678)","enzyme activity, substrate",,,Km,300 nM
CC(C)(O)c1ccccc1-c1ccc2[nH]c(/C=C/c3ccc(C(F)(F)F)cc3)nc2c1,,,"male human, plasma","oral, 60 mg, single dose, fasted, healthy volunteers",half-life,3200 min
C=C[C@H]1C[N@@]2CC[C@H]1C[C@@H]2[C@@H](O)c1ccnc2ccc(OC)cc12,SLC22A2,"transporter uptake, inhibitor",MDCK-II,"100 µM, 5 min",inhibition,78%
CC(C)n1cc(C#N)c2cc(-n3cc(C(=O)O)cn3)ccc21,,,"human, plasma","oral, 400 mg, single dose, fasted, healthy volunteers",half-life,786 min
COC(=O)c1csc(C(=O)c2c[nH]c3ccccc23)n1,"Aryl hydrocarbon receptor (AHR, Homo sapiens, UniProt P35869)","reporter gene, agonist, luciferase",,,EC50,4.6 nM
O=C(O)CSc1nnc(Br)n1-c1ccc(C2CC2)c2ccccc12,SLC22A2,"transporter uptake, inhibitor",MDCK-II,"100 µM, 5 min",inhibition,26%
COc1ccc(-c2ocnc2C(=O)NCCCn2cncn2)cc1Cl,THLE,cell growth or viability,,,IC50,117 µM
CC[C@H](C)[C@H](NC(=O)[C@H](CCC(=O)O)NC(=O)[C@H](CO)NC(=O)[C@@H](NC(=O)[C@@H](N)CO)C(C)C)C(=O)N[C@@H](CCC(N)=O)C(=O)N[C@@H](CC(C)C)C(=O)N[C@@H](CCSC)C(=O)N[C@@H](Cc1cnc[nH]1)C(=O)N[C@@H](CC(N)=O)C(=O)N[C@@H](CC(C)C)C(=O)NCC(=O)N[C@@H](CCCCN)C(=O)N[C@@H](Cc1cnc[nH]1)C(=O)N[C@@H](CC(C)C)C(=O)N[C@@H](CC(N)=O)C(=O)N[C@@H](CO)C(=O)N[C@@H](CCSC)C(=O)N[C@@H](CCC(=O)O)C(=O)N[C@@H](CCCN=C(N)N)C(=O)N[C@H](C(=O)N[C@@H](CCC(=O)O)C(=O)N[C@@H](Cc1c[nH]c2ccccc12)C(=O)N[C@@H](CC(C)C)C(=O)N[C@@H](CCCN=C(N)N)C(=O)N[C@@H](CCCCN)C(=O)N[C@@H](CCCCN)C(=O)N[C@@H](CC(C)C)C(=O)N[C@@H](CCC(N)=O)C(=O)N[C@@H](CC(=O)O)C(=O)N[C@H](C(=O)N[C@@H](Cc1cnc[nH]1)C(=O)N[C@@H](CC(N)=O)C(=O)N[C@@H](Cc1ccccc1)C(=O)O)C(C)C)C(C)C,,"chemical stability, HPLC",aqueous buffer,"0.5 mg/mL, 2 min, pH 6.5",compound remaining,100%
COc1ccc(S(=O)(=O)ON=C2C=C(C)C(=O)C(C)=C2)cc1,MDA-MB-468,cell growth or viability,,,CC50,2570 nM
